Tests used:
[1] = AUC (0 to infinity) in ICR mouse at 3 mg/kg, ip and measured up to 24 hrs by TQ-S triple quadrupole mass spectrometric method; type: ADME, organism-based; parameters: route intraperitoneal, dose 3 mg/kg, time <=24; details: in vivo
Procedure, shortened: (§1)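 Male ICR mice (20 - 22 g, n = 3) dosed intraperitoneally, compound at 1 mg/mL in 1%DMSO/0.5%HPMC (5/95, v/v). EDTA plasma collected 0.25–24 h. 10 µL plasma treated with methanol:acetonitrile (1:1) containing internal standard, then centrifuged. LC-MS/MS on C18 UPLC. Parameters derived from composite mean plasma concentration-time data; Cmax is the maximum observed concentration and Tmax the time it is reached.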

[2] = Elimination rate constant in ICR mouse at 3 mg/kg, ip and measured up to 24 hrs by TQ-S triple quadrupole mass spectrometric method; type: ADME, organism-based; details: in vivo; procedure, shortened: as §1
[3] = target: T1, Cyclin-dependent kinase 2 (Homo sapiens, UniProt P24941); test: Inhibition of human CDK2 by kinome scan method
[4] = target: T2, Cyclin-dependent kinase 9 (Homo sapiens, UniProt P50750); test: Inhibition of CDK9 in human HCT-116 cells assessed as reduction in phosphorylation of AR protein expression at 50 to 500 nM after 24 hrs by Western blot analysis; type: cell-based; details: dose nM 50-500, time 24.0 hrs
T2 sequence (P50750 whole entry): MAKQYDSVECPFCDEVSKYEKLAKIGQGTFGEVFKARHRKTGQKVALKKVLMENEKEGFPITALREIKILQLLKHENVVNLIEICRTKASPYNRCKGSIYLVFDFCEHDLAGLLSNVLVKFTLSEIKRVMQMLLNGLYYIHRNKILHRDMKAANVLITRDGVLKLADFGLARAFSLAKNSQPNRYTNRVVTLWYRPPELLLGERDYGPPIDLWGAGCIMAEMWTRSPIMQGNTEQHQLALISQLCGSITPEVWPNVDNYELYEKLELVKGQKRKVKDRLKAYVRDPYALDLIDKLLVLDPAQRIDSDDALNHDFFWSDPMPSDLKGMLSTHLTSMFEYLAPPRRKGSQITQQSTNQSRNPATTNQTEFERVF
Procedure, shortened: (§2)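 HCT-116 cells plated 24 h, then treated 24 h at 0, 50, 100, 250 or 500 nM. Lysates immunoblotted for p-AR and p-RNA Pol II CTD with GAPDH as loading control; bands quantified and normalized.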

[5] = target: T3, Bromodomain-containing protein 4 (Homo sapiens, UniProt O60885); test: Inhibition of His6-tagged BRD4 bromodomain 2 (unknown origin) expressed in Escherichia coli Bl21(DE3) cells at 1 uM incubated for 4 hrs by FP assay relative to control
Procedure, shortened: (§3)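 Fluorescence polarization. Purified bromodomain (His6 tag removed with TEV, size-exclusion purified) equilibrated with fluorescent ligand. Compound or DMSO (2‰ final) then added and left 4 h at room temperature in the dark. Anisotropy read at ex 485/em 530 nm. IC50 values are means of at least two independent experiments; single-point inhibition tested at the listed concentration.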

[6] = AUC (0 to t) in ICR mouse at 3 mg/kg, ip and measured up to 24 hrs by TQ-S triple quadrupole mass spectrometric method; type: ADME, organism-based; parameters: route intraperitoneal, dose 3 mg/kg, time <=24; details: in vivo; procedure, shortened: as §1
[7] = target: T1, Cyclin-dependent kinase 2; test: Inhibition of human CDK2 at 1 uM by kinome scan method relative to control
Procedure, shortened: (§4)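 Eurofins DiscoveRx diversity kinase panel run at 1 µM. Inhibition values are means of at least two independent experiments.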

[8] = target: T2, Cyclin-dependent kinase 9; test: Inhibition of human CDK9 by mobility shift assay relative to control
Procedure, shortened: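 Recombinant CDK9 incubated with compound and CTD3 peptide substrate. Activity read by Caliper mobility-shift; Dinaciclib served as positive control. IC50 values are means of at least two independent experiments.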

[9] = Tmax in ICR mouse at 3 mg/kg, ip and measured up to 24 hrs by TQ-S triple quadrupole mass spectrometric method; type: ADME, organism-based; details: in vivo; procedure, shortened: as §1
Homo sapiens = organism: Homo sapiens; test: Selectivity ratio of IC50 for inhibition of human CDK2 to IC50 for inhibition of human CDK9
[10] = target: Bromodomain-containing protein 2 (Homo sapiens) (UniProt P25440); test: Inhibition of His6-tagged BRD2 bromodomain 1 (unknown origin) expressed in Escherichia coli Bl21(DE3) cells at 1 uM incubated for 4 hrs by FP assay relative to control; procedure, shortened: as §3
Chain of Bromodomain-containing protein 2 (Homo sapiens) (P25440 whole entry, looked up): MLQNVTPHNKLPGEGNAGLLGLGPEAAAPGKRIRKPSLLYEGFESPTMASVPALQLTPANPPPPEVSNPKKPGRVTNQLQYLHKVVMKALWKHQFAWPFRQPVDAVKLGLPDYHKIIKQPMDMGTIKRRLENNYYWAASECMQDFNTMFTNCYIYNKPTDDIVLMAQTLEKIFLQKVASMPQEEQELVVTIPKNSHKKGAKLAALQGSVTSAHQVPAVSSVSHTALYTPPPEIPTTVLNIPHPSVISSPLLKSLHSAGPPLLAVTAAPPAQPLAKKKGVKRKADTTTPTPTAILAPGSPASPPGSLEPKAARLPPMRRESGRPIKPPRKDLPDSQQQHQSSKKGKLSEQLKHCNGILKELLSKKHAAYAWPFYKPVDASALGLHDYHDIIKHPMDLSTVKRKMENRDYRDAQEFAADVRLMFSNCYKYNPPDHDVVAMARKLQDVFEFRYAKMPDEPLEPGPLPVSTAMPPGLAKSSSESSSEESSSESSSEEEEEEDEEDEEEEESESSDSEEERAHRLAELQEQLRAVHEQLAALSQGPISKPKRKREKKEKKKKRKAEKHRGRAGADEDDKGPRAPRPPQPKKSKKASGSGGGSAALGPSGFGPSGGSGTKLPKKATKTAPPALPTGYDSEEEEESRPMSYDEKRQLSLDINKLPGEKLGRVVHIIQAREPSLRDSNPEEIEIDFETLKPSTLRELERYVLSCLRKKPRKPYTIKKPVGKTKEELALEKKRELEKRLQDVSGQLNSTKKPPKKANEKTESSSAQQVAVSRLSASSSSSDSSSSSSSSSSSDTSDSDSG

[11] = target: T3, Bromodomain-containing protein 4; test: Inhibition of His6-tagged BRD4 bromodomain 1 (unknown origin) expressed in Escherichia coli Bl21(DE3) cells incubated for 4 hrs by FP assay; procedure, shortened: as §3
[12] = Half life in ICR mouse at 3 mg/kg, ip and measured up to 24 hrs by TQ-S triple quadrupole mass spectrometric method; type: ADME, organism-based; details: in vivo; procedure, shortened: as §1
[13] = target: Bromodomain-containing protein 2 (Homo sapiens) (UniProt P25440); test: Inhibition of His6-tagged BRD2 bromodomain 2 (unknown origin) expressed in Escherichia coli Bl21(DE3) cells at 1 uM incubated for 4 hrs by FP assay relative to control; procedure, shortened: as §3
[14] = target: T2, Cyclin-dependent kinase 9; test: Inhibition of CDK9 in human HCT-116 cells assessed as reduction in phosphorylation of […] protein expression at 50 to 500 nM after 24 hrs by Western blot analysis; type: cell-based; details: dose nM 50-500, time 24.0 hrs; procedure, shortened: as §2
[15] = target: Cyclin-dependent kinase 1 (Homo sapiens) (UniProt P06493); test: Inhibition of human CDK1 at 1 uM by kinome scan method relative to control; procedure, shortened: as §4
Chain of Cyclin-dependent kinase 1 (Homo sapiens) (P06493 whole entry, looked up): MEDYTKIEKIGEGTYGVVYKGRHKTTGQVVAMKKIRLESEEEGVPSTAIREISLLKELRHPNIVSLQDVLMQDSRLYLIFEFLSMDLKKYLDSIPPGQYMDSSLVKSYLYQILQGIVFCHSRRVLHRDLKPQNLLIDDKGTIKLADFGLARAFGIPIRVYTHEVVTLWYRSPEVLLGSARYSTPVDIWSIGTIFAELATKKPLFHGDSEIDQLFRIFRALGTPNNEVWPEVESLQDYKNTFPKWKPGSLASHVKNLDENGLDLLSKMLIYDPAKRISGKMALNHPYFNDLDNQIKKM

[16] = Cmax in ICR mouse at 3 mg/kg, ip and measured up to 24 hrs by TQ-S triple quadrupole mass spectrometric method; type: ADME, organism-based; parameters: route intraperitoneal, dose 3 mg/kg, time <=24; details: in vivo; procedure, shortened: as §1

Molecule `CC(C)N1c2cc(Nc3nccc(-c4cncc5ccccc45)n3)ccc2N(C)C(=O)[C@H]1C` has an AUC(0-inf) [1] of 759 ng·h/mL, a k el at 24 h [2] of 0.000403 s⁻¹ and an IC50 [3] of 169 nM. For the same molecule, the inhibition [4] was “Dose-dependent effect”, the inhibition [5] was < 12% and the AUC(0-t) at 24 h [6] was 757 ng·h/mL. It also gave an inhibition [7] of 90%, an IC50 [8] of 22.4 nM and a Tmax [9] of 11.6 min. The Ratio IC50 (Homo sapiens) was 8, the inhibition [10] was < 12% and the IC50 [11] was 12.7 nM. For the same molecule, the half-life [12] was 28.8 min, the inhibition [13] was < 12% and the inhibition [14] was “Dose-dependent effect”. The inhibition [15] was 90% and the Cmax [16] was 1370 ng/mL.

From ChEMBL document CHEMBL4725348, “Rational Design and Evaluation of 6-(Pyrimidin-2-ylamino)-3,4-dihydroquinoxalin-2(1H)-ones as Polypharmacological Inhibitors of BET and Kinases” (J Med Chem, 2020)
